From PubChem BioAssay
Fh CTSL1 inh: Fasciola hepatica cathepsin L1 inhibitors, primary screen, counter-screen for PFM18AAP inhibitor project, biochemical, QFRET, fluorogenic peptide substrate. recombinant F. hepatica cathepsin L1, Z-Leu-Arg-MCA fluorescence. inhibition, % at 5.96 µM. hit rate 0.49% among 300,000. AID 1906, 2009;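 active = inhibition above the mean of all tested compounds plus 3 SD, set per screening campaign, cut at about 17% in these data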
hK5 inh: human KLK5 protease inhibitors, primary screen, biochemical, 1536-well | Kallikrein-5 (Homo sapiens), Q9Y337 | recombinant hK5, fluorogenic AMC substrate cleavage | inhibition, % at 5 µM | hit rate 0.59% among 210,000 | AID 873, 2007;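 active = inhibition of 40% or more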
Target sequence (Q9Y337 67-293 limits assumed): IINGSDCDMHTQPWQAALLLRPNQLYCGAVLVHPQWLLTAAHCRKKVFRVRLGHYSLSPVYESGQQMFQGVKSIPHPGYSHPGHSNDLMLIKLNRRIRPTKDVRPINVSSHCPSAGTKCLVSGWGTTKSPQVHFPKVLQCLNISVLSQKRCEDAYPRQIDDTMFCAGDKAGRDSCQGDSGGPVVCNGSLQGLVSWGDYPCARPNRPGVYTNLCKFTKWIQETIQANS
FXIIa inh: human FXIIa protease inhibitors, primary screen, biochemical, 1536-well. Coagulation factor XII (Homo sapiens), P00748. purified FXIIa, Boc-QGR-AMC fluorogenic substrate, 2 h. inhibition, % at 5 µM. hit rate 0.3% among 220,000. AID 800, 2007; in the data active = inhibition above about 40%
FXIa inh: human FXIa protease inhibitors, primary screen, biochemical, 1536-well. purified FXIa, Boc-Glu-Ala-Arg-AMC fluorogenic substrate. inhibition, % at 5 µM. hit rate 0.14% among 220,000. AID 798, 2007;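 active = inhibition of at least 40%; inactive = inhibition below 40%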;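 note: fluorescence of freed AMC excited at 355 nm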
Thrombin inh: human alpha-thrombin inhibitors, primary screen, counter-screen for coagulation protease inhibitor project, biochemical, 1536-well, fluorogenic AMC substrate; inhibition, % at 5 µM; Prothrombin (Homo sapiens), P00734; hit rate 0.26% among 220,000; AID 1046, 2008; Boc-VPR-AMC fluorogenic substrate cleavage;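 active = inhibition at or above 40%; inactive = inhibition below 40%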
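Material: human alpha-thrombin enzyme / Medium: pH 7.5 Tris (50 mM) with NaCl 150 mM, Tween 20 0.05% / Compound: single-point dosing at 5 µM, 0.2% DMSO / Incubation: enzyme reaction carried out at room temperature / Detection: AMC fluorescence, 355/460 nm / Read-out basis: percent inhibition scaled between no-compound controls and no-enzyme blanks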
Rce1 inhib: yeast Rce1p protease inhibitors, primary screen, biochemical, fluorescence, cell-free homogeneous. CAAX prenyl protease 2 (Saccharomyces cerevisiae (strain ATCC 204508 / S288c)), Q03530. yeast membranes, quenched prenylated peptide cleavage fluorescence. calls only. hit rate 0.27% among 290,000. AID 2563, 2010;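 active = fall in fluorescence gain of 50% or more versus controls, with final raw signal at or below 3038400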
Target sequence (Q03530 whole entry, looked up): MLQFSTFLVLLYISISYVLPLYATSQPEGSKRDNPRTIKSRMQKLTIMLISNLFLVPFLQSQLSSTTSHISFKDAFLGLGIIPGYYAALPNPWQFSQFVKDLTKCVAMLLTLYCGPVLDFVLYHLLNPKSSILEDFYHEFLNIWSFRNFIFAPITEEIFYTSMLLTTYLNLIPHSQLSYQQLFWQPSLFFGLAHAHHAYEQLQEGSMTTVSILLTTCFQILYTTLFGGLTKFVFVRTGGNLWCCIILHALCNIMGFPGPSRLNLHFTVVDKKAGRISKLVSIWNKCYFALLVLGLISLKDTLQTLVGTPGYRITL
Large screens that a line does not name were inactive. Shown are actives, neighbours in structure and some others; about 1.4% of the full set was active somewhere.

Cc1nc(C(=O)Nc2ccc(F)cc2)nn1-c1ccc([N+](=O)[O-])cc1	none
O=C(COc1ccccc1)Nc1cccc(-c2nc3cc4ccccc4cc3[nH]2)c1	Rce1 inhib active
C(=N\c1nc2ccccc2n1CCN1CCCCC1)/c1ccc2c(c1)OCO2	none
COc1ccc(CCNC(=O)Cn2nnc(-c3ccc(N4CCOCC4)cc3)n2)cc1OC	hK5 inh 126
O=C(Nc1ccccc1-c1nc2ccccc2[nH]1)c1ccc(N2C(=O)CCC2=O)cc1	Rce1 inhib active
O=C(CCN1C(=O)c2ccc([N+](=O)[O-])cc2C1=O)Nc1ccc(O)cc1C(=O)O	none
COC(=O)c1ccc(NC(=O)COc2ccc(S(=O)(=O)NC(C)C)cc2)cc1	hK5 inh 52
CC(=O)Nc1nonc1NC(C)=O	none
O=C(CCNC(=O)C1CCN(S(=O)(=O)c2ccc(F)cc2)CC1)Nc1ccccc1	none (no result: hK5 inh, FXIIa inh, FXIa inh, Thrombin inh)
CCCCC(Sc1nc(N)c(NC(=O)c2ccco2)c(=O)[nH]1)C(=O)O (stereo unspecified)	none (no result: hK5 inh, FXIIa inh, FXIa inh, Thrombin inh)
Cc1ccc2cc(CN(C(=O)c3cccs3)c3ccccc3)c(=O)[nH]c2c1	hK5 inh 62, FXIIa inh 74
O=C(OCN1C(=O)C(=O)c2ccccc21)c1ccc(Cl)cc1	none (no result: hK5 inh, FXIIa inh, FXIa inh, Thrombin inh)
Cc1ccc2[nH]c(=O)c(CN(C(=O)c3cccs3)c3ccccc3)cc2c1	none
COc1ccc(OC)c(/C=C/C(=O)OCC(=O)Nc2ccc(Cl)c(S(=O)(=O)N(C)C)c2)c1	none
CCCCCn1c(N(C)Cc2ccccc2)nc2c1c(=O)[nH]c(=O)n2C	none
CC(=O)N1CCc2c(sc(NC(=O)C3CCCCC3)c2C(N)=O)C1	none (no result: hK5 inh, FXIIa inh, FXIa inh, Thrombin inh)
CC(=O)c1ccc(S(=O)(=O)Nc2ccc(-c3cn4c(n3)SCC4)cc2)cc1	Thrombin inh 42
CN(C)c1ccc(N=Cc2nc(-c3ccccc3)oc2OC(=O)c2ccccc2)cc1	none
Cc1cc(C)cc(OCC(=O)NNC(=O)CN2C(=O)c3ccccc3C2=O)c1	hK5 inh 54, Thrombin inh 85 (no result: Rce1 inhib)
COc1ccc(NC(=O)c2sc3nc(C)cc(C)c3c2N)cc1	none (no result: hK5 inh, FXIIa inh, FXIa inh, Thrombin inh)
NS(=O)(=O)c1ccc(CCNC(=O)c2ccc3ccccc3n2)cc1	Rce1 inhib active
CC(/C=N\NC(=O)CN1CCN(S(=O)(=O)c2ccc(C)cc2)CC1)=C\c1ccccc1	Rce1 inhib active
CCOC(=O)C1CCCN(C(=O)c2cc3ncc(Br)cn3n2)C1 (stereo unspecified)	hK5 inh 47.6
O=C(c1ccc([N+](=O)[O-])cc1)N(Cc1ccc(Br)cc1)N1C(=O)CCCC1=O	none
Cc1cccnc1NC(=O)c1ccc2c(c1)NC(=O)C(C)S2 (stereo unspecified)	none (no result: hK5 inh, FXIIa inh, FXIa inh, Thrombin inh)
CCc1c(C)nc2ncnn2c1N1CCC(C(=O)Nc2ccccc2)CC1	FXIIa inh 53.2
CC1=C(C(=O)OCc2ccccc2)C(c2ccc(-c3ccccc3)cc2)NC(=O)N1CCCC(=O)O (stereo unspecified)	Rce1 inhib active (no result: hK5 inh, FXIIa inh, FXIa inh, Thrombin inh)
Nc1ccc(Br)c2c1C(=O)c1ccccc1C2=O	none
COC(=O)c1nccc2c1[nH]c1ccccc12	none (no result: hK5 inh, FXIIa inh, FXIa inh, Thrombin inh)
Cc1ccc(S(=O)(=O)CCC(=O)c2cccc([N+](=O)[O-])c2)cc1	Fh CTSL1 inh 20 (no result: hK5 inh, FXIIa inh, FXIa inh, Thrombin inh)
Cc1ccc(/C=C/C(=O)N2CCN(S(=O)(=O)c3c(C)c(C)cc(C)c3C)CC2)o1	Fh CTSL1 inh 43.0
O=S(=O)(c1cccs1)N1CCC2(CC1)OCCN2S(=O)(=O)c1ccccc1	none (no result: hK5 inh, FXIIa inh, FXIa inh, Thrombin inh)
Cc1cc(Nc2ccc(C)c(C)c2)n2nc(C)nc2n1	FXIIa inh 42
CS(=O)(=O)Cc1ccc(C(=O)N(CCc2ccccc2)Cc2ccccc2)cc1	Rce1 inhib active (no result: hK5 inh, FXIIa inh, FXIa inh, Thrombin inh)
Cc1nc(N2CCCCC2C)c2c(C)c(C(=O)Nc3ccccc3C(F)(F)F)sc2n1 (stereo unspecified)	Rce1 inhib active
Cc1cc(-c2nc3ncccc3o2)ccc1NC(=S)NC(=O)C(C)C	Thrombin inh 40 (no result: FXIIa inh)
O=C(CN(C(=O)CCC(=O)Nc1ccccn1)c1ccc(F)cc1)NCCc1ccccc1	none (no result: hK5 inh, FXIIa inh, FXIa inh, Thrombin inh)
CCc1ccc(Nc2n[n+](-c3ccccc3)c(/C=C/c3ccccc3)s2)cc1	Rce1 inhib active (no result: hK5 inh, FXIIa inh, FXIa inh, Thrombin inh)
O=Cc1cn(-c2ccc(F)cc2)c2ccccc12	hK5 inh 42
Cc1ccc(C)c(OCC(=O)Nc2cccc(S(=O)(=O)NC3=NCCCCC3)c2)c1	none (no result: hK5 inh, FXIIa inh, FXIa inh, Thrombin inh)
COc1ccc(-c2nc3ncccc3o2)cc1NC(=O)c1ccco1	Rce1 inhib active (no result: hK5 inh, FXIIa inh, FXIa inh, Thrombin inh)
Cn1c(CSCCOc2ccccc2)n[nH]c1=S	hK5 inh 53
CCn1c(SCC(=O)Nc2ccccc2Br)nnc1-c1cnccn1	none (no result: hK5 inh, FXIIa inh, FXIa inh, Thrombin inh)
NC1=C(Br)C(=O)c2ccccc2C1=O	Fh CTSL1 inh 35
O=C(Nc1ccccc1)Nc1ccc(O)c2ccccc12	none (no result: hK5 inh, FXIIa inh, FXIa inh, Thrombin inh)
Cc1ccc(/C=C/C(=O)Nc2cccc(S(=O)(=O)N3CCOCC3)c2)o1	hK5 inh 71.6
O=C(COc1ccc(Cl)cc1Cl)Nc1nc2n(n1)C(c1ccccc1)CC(=O)N2 (stereo unspecified)	hK5 inh 57.6
O=C(c1ccc(Cl)c(S(=O)(=O)N2CCOCC2)c1)N1CCN(c2ccccc2)CC1	none (no result: hK5 inh, FXIIa inh, FXIa inh, Thrombin inh)
NC(=S)N/N=C/c1ccc(-c2ccc([N+](=O)[O-])cc2)o1	Fh CTSL1 inh 22
Cc1ccc2c(C)nc(SC(C(=O)c3ccccc3)c3ccccc3)nc2c1 (stereo unspecified)	none
CS(=O)(=O)Nc1ccc(-c2cn3c(n2)SCC3)cc1	none (no result: hK5 inh, FXIIa inh, FXIa inh, Thrombin inh)
Cc1cc(C)c(S(=O)(=O)N2CCN(c3ccc([N+](=O)[O-])c(NCC4CCCO4)c3)CC2)c(C)c1 (stereo unspecified)	hK5 inh 40.7
CS(=O)(=O)c1nc(-c2ccc(Br)cc2)n[nH]1	FXIIa inh 98.1
N#CC1=C(c2ccccc2)/C(=C/c2ccccc2)OC1=O	none
CCCC[C@@H]1CCCO[C@@](C(=O)NCc2ccccn2)(C(F)(F)F)C1	none (no result: hK5 inh, FXIIa inh, FXIa inh, Thrombin inh)
COc1ccccc1NC(=S)N/N=C1\CC(C)(C)Oc2ccc(O)cc21	hK5 inh 57
Cc1ccc(C(C)C)c(OCc2ccc(C(=O)N/N=C/c3cccc(O)c3O)cc2)c1	none
COc1ccc(NC(=O)c2ccco2)cc1NC(=O)c1ccco1	none
COc1ccc(CN2CCCC(C(=O)Nc3cccc(-n4cnnn4)c3)C2)c(C)c1C (stereo unspecified)	none (no result: hK5 inh, FXIIa inh, FXIa inh, Thrombin inh)
COc1ccccc1-c1nnc2sc(-c3ccc(N(C)C)cc3)nn12	Rce1 inhib active
Cc1cccc(/C=N/n2c(C)cc(C)c(C#N)c2=O)c1	none
